# Hits are enriched below; roughly 2.3% of the tested compounds scored in any of these assays.
# Tn6 DDE FP: inhibitors of Tn6 peptide binding to fibrin DD(E), primary screen, biochemical, fluorescence polarization, human fibrin, Tn6 probe; Fibrinogen beta chain (Homo sapiens), P02675; Fibrin DD(E) TRITC-Tn6 fluorescence polarization displacement; AID 720509, 2013; inhibition, % at 8.3 µM; 370,000 compounds, 0.21% hits;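 active means inhibition above a per-campaign cutoff: mean of compounds within control limits plus 3 SD, cut at about 15% in these data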;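 further: 0% = median of all compound wells on the plate and 100% = blocking peptide control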
# ADAM17 inh: ADAM17 inhibitors, primary screen, biochemical, QFRET. recombinant ADAM17, EDANS/DABCYL FRET peptide cleavage. inhibition, % at 6.95 µM. 370,000 compounds, 0.83% hits. AID 720648, 2013;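 active means inhibition above the mean of compounds lying between control limits plus 3 SD, set per campaign, cut at about 8.5% in these data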;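 further: 0% = DMSO-only wells as the low control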
# Tn7 DDE FP: inhibitors of Tn7 peptide binding to fibrin DD(E), primary screen, biochemical, fluorescence polarization, human fibrin, Tn7 probe; Fibrinogen beta chain (Homo sapiens), P02675; 370,000 compounds, 0.13% hits; FP displacement of FITC-Tn7 peptide from fibrin DD(E); 0% = median of compound wells per plate; inhibition, % at 8.3 µM;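 active means inhibition above the mean of compounds falling within the control limits plus 3 SD of them, cut at about 14% in these data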;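 further: 0% = plate median of compound wells and 100% = 10 µM Aha-Tn7 peptide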
#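 Measure: % inhibition scaled between sample-field median and high-control FP; Test system: human fibrin DD(E); Quantity: 2 µM final DD(E) protein; Doses: one dose, 8.3 µM nominal; Schedule: compound with protein 10 min, then 3 h after probe, room temperature; Detection: fluorescence polarization; Medium: Tris buffer with calcium and detergent, pH 7.8.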
# PLCb3 inh: human PLC-beta3 inhibitors, primary screen, biochemical, fluorescence | 370,000 compounds, 0.18% hits | AID 720704, 2013 | inhibition, % at 12.2 µM | 1-phosphatidylinositol 4,5-bisphosphate phosphodiesterase beta-3 (Homo sapiens), Q01970 | Purified PLC-beta3, fluorogenic substrate;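 further: 0% = median of compound wells on plate and 100% = full blocker control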
# PLC-gamma1 inh: PLC-gamma1 enzyme inhibitors, primary screen, biochemical, fluorescence, purified enzyme. 1-phosphatidylinositol 4,5-bisphosphate phosphodiesterase gamma-1 (Homo sapiens), P19174. fluorogenic substrate. inhibition, % at 12.2 µM. 370,000 compounds, 0.84% hits; in the data active means inhibition above about 9.5%
# Target sequence (P19174 whole entry, looked up): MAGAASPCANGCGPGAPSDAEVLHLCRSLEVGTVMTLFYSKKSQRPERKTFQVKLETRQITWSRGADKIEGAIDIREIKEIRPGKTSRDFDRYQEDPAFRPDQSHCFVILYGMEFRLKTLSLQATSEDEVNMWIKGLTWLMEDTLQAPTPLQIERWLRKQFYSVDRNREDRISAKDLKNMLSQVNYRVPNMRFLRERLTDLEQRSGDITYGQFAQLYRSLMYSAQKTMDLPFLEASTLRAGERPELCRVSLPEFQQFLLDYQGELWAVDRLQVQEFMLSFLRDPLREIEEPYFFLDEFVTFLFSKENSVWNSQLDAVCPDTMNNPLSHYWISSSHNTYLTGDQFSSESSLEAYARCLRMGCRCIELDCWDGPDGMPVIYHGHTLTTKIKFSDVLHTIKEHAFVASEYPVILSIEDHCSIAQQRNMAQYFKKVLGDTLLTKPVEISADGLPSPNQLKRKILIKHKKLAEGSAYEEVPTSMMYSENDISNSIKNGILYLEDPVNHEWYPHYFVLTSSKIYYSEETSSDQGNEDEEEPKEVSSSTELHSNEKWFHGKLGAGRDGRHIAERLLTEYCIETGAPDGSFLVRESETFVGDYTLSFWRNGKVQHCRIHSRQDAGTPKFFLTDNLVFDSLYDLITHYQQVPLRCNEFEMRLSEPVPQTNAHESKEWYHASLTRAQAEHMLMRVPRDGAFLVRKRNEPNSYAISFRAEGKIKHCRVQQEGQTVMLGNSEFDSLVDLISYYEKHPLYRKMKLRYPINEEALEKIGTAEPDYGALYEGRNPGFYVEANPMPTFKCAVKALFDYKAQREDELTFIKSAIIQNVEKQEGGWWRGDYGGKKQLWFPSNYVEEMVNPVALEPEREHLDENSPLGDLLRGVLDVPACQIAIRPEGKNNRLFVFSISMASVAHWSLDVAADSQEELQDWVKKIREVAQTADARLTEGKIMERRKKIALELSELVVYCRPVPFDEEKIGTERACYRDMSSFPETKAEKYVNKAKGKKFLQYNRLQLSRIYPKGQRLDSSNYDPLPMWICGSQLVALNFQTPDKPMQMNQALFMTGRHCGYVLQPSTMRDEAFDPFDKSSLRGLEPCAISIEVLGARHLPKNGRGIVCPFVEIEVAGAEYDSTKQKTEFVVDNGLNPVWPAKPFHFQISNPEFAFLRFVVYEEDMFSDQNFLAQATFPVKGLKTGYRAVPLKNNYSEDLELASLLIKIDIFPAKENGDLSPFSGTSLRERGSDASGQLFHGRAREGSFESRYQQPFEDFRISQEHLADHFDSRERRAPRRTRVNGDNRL
# ADAM10 inh: human ADAM10 inhibitors, primary screen, biochemical, QFRET, HTS; inhibition, % at 7 µM; recombinant ADAM10, EDANS/DABCYL FRET peptide cleavage, 3 h; 370,000 compounds, 0.62% hits; AID 720582, 2013;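 active means inhibition above a per-campaign cutoff equal to the mean of compounds falling between control-based bounds plus 3 SD, cut at about 20% in these data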;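 further: 0% = DMSO wells while the 100% control is not disclosed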
# PLCg1 ctr: PLC-gamma1 enzyme inhibitors, counter-screen for PLC-beta3 inhibitor project, biochemical, fluorescence; shares compounds with PLC-gamma1 inh; inhibition, % at 12.3 µM; AID 743258, 2014; 3,300 compounds, 3.1% hits; purified PLC-gamma1, fluorogenic substrate; in the data active means inhibition above about 9.5%
# PLCbeta3 conf: PLC-beta3 inhibitor confirmation, biochemical, fluorescence, purified enzyme; shares compounds with PLC-gamma1 inh; fluorogenic substrate fluorescence; 3,300 compounds, 1% hits; inhibition, % at 12.3 µM
# An asterisk follows results filed as active; · = not tested or not shown. Unless noted, no stated cut-off is given here; in the data, active means inhibition above about 11%; inactive means the rest.
SMILES,Tn6 DDE FP,ADAM17 inh,Tn7 DDE FP,PLCb3 inh,PLC-gamma1 inh,ADAM10 inh,PLCg1 ctr,PLCbeta3 conf
COc1ccc(Cl)cc1Nc1nc(NCCO)nc(N2CCCC2)n1,-2.5,-2.8,-4.4,2.8,1.2,-1.2,·,·
CCN(CC)S(=O)(=O)c1ccc(C(C)NCC(=O)Nc2ccccc2C(=O)NC2CC2)cc1 (centres undefined),0.8,-0.6,-6.2,-4.5,10.2*,-1.9,-0.5,-0.9
O=C(Nc1ccc(F)cc1)OCc1cn(Cc2cccc(Cl)c2)nn1,0.8,2.4,8.9,-3.8,-0.5,6.9,·,·
O=C(C1CCCN1S(=O)(=O)c1cccs1)N1CCc2ccccc2C1 (centres undefined),-4.2,-2.5,3.6,-1.2,7.8,-15.2,·,·
COc1ccc(C(=O)C2CCN(c3ncnc4sccc34)CC2)cc1,3.3,-2.0,2.9,-4.2,0.5,0.3,·,·
COC(=O)[C@H](C)NC(=O)/C=C/c1ccc(OC)cc1,-0.8,-1.8,-5.4,10.3,9.8*,4.4,6.9,3.2
O=C(Nc1ccc(Cl)cc1Cl)OC1CCC12CCC(c1ccccc1)CC2 (centres undefined),-1.1,-1.2,-3.5,-7.5,3.8,1.4,·,·
Cc1ccccc1CN1CCCCC(NC(=O)Nc2cccc(F)c2)C1=O (centres undefined),3.0,0.0,8.3,2.8,5.6,13.5,·,·
CCCCCCCCN1C(=O)[C@@H](CC(=O)N2CCCC2)C[C@@]2(C(=O)OC)C1=C[C@H](COCc1ccccc1)O[C@@H]2C,0.1,4.3,-3.1,-0.6,-0.8,6.6,·,·
CC(=O)c1c(C)[nH]c(C(=O)OCC(=O)NCCc2ccc(Cl)cc2)c1C,-5.6,6.1,-3.8,2.2,10.7*,-11.7,3.4,-1.6
Cc1ccc(N(CC(=O)Nc2ccc3c(c2)OCCO3)S(=O)(=O)c2c(C)noc2C)cc1,5.0,4.9,-9.8,1.8,4.8,13.6,·,·
COc1ccc(C(CNC(=O)c2cc3ccccc3o2)N2CCCCC2)cc1 (centres undefined),5.1,-1.2,-6.0,6.9,2.0,5.5,·,·
COc1cccc(/C=N\N2CCN(c3ccc(C)cc3)CC2)c1O,8.9,0.4,0.4,0.9,1.0,4.0,·,·
CC(C)c1ccccc1NC(=O)Cn1c(-c2ccccc2Cl)nc2ccccc21,-2.2,-2.9,-1.3,-0.8,1.6,0.3,·,·
CCCCNC(=O)C1(C)CCCCN1C(=O)c1ccc(F)c(C)c1 (centres undefined),1.7,3.9,3.3,6.4,13.7*,1.8,-3.3,-0.1
O=c1[nH]nc(-c2ccc(NCCCO)c([N+](=O)[O-])c2)c2ccccc12,-1.9,4.1,-5.2,3.4,13.2*,6.7,-1.9,-5.7
Clc1cc(Cl)c2nc(N3CCCC3)sc2c1,-14.9,-3.9,-1.6,-1.4,12.1*,1.5,-7.0,-6.6
CN(C)c1cccc(NC(=O)C2(C)CC2(Cl)Cl)c1 (centres undefined),2.6,3.5,8.6,16.2*,4.5,12.0,-8.1,-10.7
COC(=O)[C@@H]1N=C(c2ccc(OC)cc2)O[C@]12C(=O)N(Cc1cn(-c3ccccc3)nn1)c1cccc(Cl)c12,2.1,0.7,5.9,2.8,-0.5,4.9,·,·
Clc1cc(Cl)c2nc(N3CCCCC3)sc2c1,-5.1,1.6,-4.5,6.3,9.9*,6.8,-1.1,-6.9
CC(=O)c1cccc(NC(=O)C2C3C=CC(C3=C(c3ccccc3)c3ccccc3)C2C(=O)O)c1 (centres undefined),2.7,0.2,0.9,-12.8,10.2*,2.3,-8.2,-11.7
Oc1ccc(C[C@@H]2CNCCN2CCCCC2CCCCC2)cc1,3.7,8.0,-7.4,14.2*,9.2,2.5,2.8,2.5
CC(=O)c1ccc(OCC(O)COc2ccc(C(C)=O)cc2)cc1,0.5,4.7,0.3,9.0,11.2*,6.0,0.6,3.7
CC(CN1CCOCC1)OC(=O)c1cccc(Br)c1 (centres undefined),0.4,4.7,-0.3,11.7*,5.1,6.3,-1.2,1.3
CN(CCO)c1cccc2c1S(=O)(=O)N(Cc1cn(Cc3ccc(Cl)cc3)nn1)Cc1ccccc1O2,2.2,-3.2,-0.5,-6.5,-1.7,-3.8,·,·
SMILES,Tn6 DDE FP,ADAM17 inh,Tn7 DDE FP,PLCb3 inh,PLC-gamma1 inh,ADAM10 inh,PLCg1 ctr,PLCbeta3 conf
Cc1ccc(-c2c(NC(=O)c3ccccc3)nc3ncccn23)cc1,-2.6,-94.5,-5.9,-402.0,-316.4,-331.6,·,·
Fc1cc(F)c2nc(N3CCCCC3)sc2c1,-0.9,-2.5,-0.7,0.5,1.2,-2.1,·,·
CCOC(=O)Cc1ccc(NC(=O)c2cccc([N+](=O)[O-])c2)cc1,-3.3,-2.6,1.3,1.6,-0.9,-9.1,·,·
COC(=O)c1ccccc1NN=Nc1ccccc1[N+](=O)[O-],3.0,7.0,-2.6,13.5*,1.8,7.2,-3.4,-0.2
Cc1cc(O)c2c(c1)C(=O)c1cccc(O)c1C2=O,9.0,-4.1,8.7,-5.2,-4.5,6.9,·,·
COc1ccc(C(C)c2cn(C)c3ccccc23)cc1 (centres undefined),9.8,-3.0,-1.5,-8.3,-4.3,-20.4,·,·
CC1CCCCC12NC(=O)N(CC(=O)Nc1ccc(Cl)c(S(=O)(=O)N3CCOCC3)c1)C2=O (centres undefined),7.4,-2.4,9.1,-7.6,-0.2,1.6,·,·
O=C(Cc1ccccc1)NC1CCCc2c1cnn2-c1ccc(F)cc1F (centres undefined),-0.2,-1.9,2.9,-1.5,2.7,-6.2,·,·
CN(C)/C=C1/N=C(c2ccccc2)OC1=O,-4.8,3.6,-1.4,10.3,10.1*,6.6,3.9,10.4
O=C(COC(=O)/C=C/c1ccccc1[N+](=O)[O-])Nc1ccc(OC(F)F)cc1,-2.2,1.7,-1.5,0.8,10.6*,-2.4,-4.9,-3.5
CC(C)(C)C1CCC(=O)N(CCSc2ccccc2)CC1 (centres undefined),-4.5,8.0,-7.8,5.5,12.7*,6.4,-6.0,-0.4
COc1ccc(C)cc1S(=O)(=O)N(CC(=O)N1CCOCC1)c1cc(C)cc(C)c1,-1.4,2.2,0.3,-1.8,10.2*,-2.3,-0.1,1.8
Cc1ccc(NC(=O)c2nn(C34CC5CC(CC(C5)C3)C4)cc2[N+](=O)[O-])cc1,1.1,2.9,-0.7,13.7*,12.3*,16.5,7.4,11.1*
COc1ccc(C(C[N+](=O)[O-])c2c(C)[nH]n(-c3ccccc3)c2=O)cc1 (centres undefined),-2.1,-3.8,2.4,-0.6,10.2*,3.1,2.9,5.6

# Compound activity from PubChem.
